Test results from ChEMBL document CHEMBL1157762, “Sequence inversion and phenylalanine surrogates at the beta-turn enhance the antibiotic activity of gramicidin S” (J Med Chem, 2010).
Values after ≈ are worked out from the molar mass of the structure shown. Where a SMILES comes first, the peptide text is derived from it.

What was measured:
Staphylococcus aureus = experiment: Antibacterial activity against Staphylococcus aureus CECT 240 after 24 hrs by turbidimetry; format: functional; settings: CECT 240, 24 h
Procedure, shortened: (§1)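 Frozen stocks thawed and grown two days in cation-adjusted Mueller-Hinton II broth at 37 °C. Exponential-phase cells washed twice in PBS pH 7.0 and resuspended in the same broth at 5 × 10^5 CFU/mL. Incubated 24 h at 37 °C with peptide, growth read by turbidity at 600 nm. Two experiments, triplicate samples. MIC50 taken as lowest concentration giving 50% growth inhibition versus untreated control.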

Listeria monocytogenes = experiment: Antibacterial activity against Listeria monocytogenes CECT 4032 after 24 hrs by turbidimetry; format: functional; settings: CECT 4032, 24 h; procedure, shortened: as §1
[1] = Therapeutic index, ratio of HC50 for sheep erythrocytes to MIC50 for polymyxin E-resistant Acinetobacter baumannii ATCC 19606

Row | MIC50 (Staphylococcus aureus) [µM] | SMILES | MIC50 (Listeria monocytogenes) [µM] | selectivity ratio [1]
1 | 2.4 (≈ 2.8 µg/mL) | CC(C)C[C@@H]1NC(=O)[C@H](CCCN)NC(=O)[C@H](C(C)C)NC(=O)[C@@H]2Cc3ccccc3CN2C(=O)[C@H]2CCCN2C(=O)[C@H](CC(C)C)NC(=O)[C@H](CCCN)NC(=O)[C@H](C(C)C)NC(=O)[C@@H]2Cc3ccccc3CN2C(=O)[C@H]2CCCN2C1=O (HELM PEPTIDE1{L.[dP].[Tic].V.[Orn].L.[dP].[Tic].V.[Orn]}$PEPTIDE1,PEPTIDE1,1:R1-10:R2$$$V2.0) |  | 
2 |  | CC(C)C[C@@H]1NC(=O)[C@H](CCCN)NC(=O)[C@H](C(C)C)NC(=O)[C@H](C2c3ccccc3-c3ccccc32)NC(=O)[C@H]2CCCN2C(=O)[C@H](CC(C)C)NC(=O)[C@H](CCCN)NC(=O)[C@H](C(C)C)NC(=O)[C@H](C2c3ccccc3-c3ccccc32)NC(=O)[C@H]2CCCN2C1=O (HELM PEPTIDE1{L.[dP].[O=C([C@@H](N[*:1])C1c2ccccc2-c2ccccc21)[*:2]].V.[Orn].L.[dP].[O=C([C@@H](N[*:1])C1c2ccccc2-c2ccccc21)[*:2]].V.[Orn]}$PEPTIDE1,PEPTIDE1,1:R1-10:R2$$$V2.0) | 2.2 (≈ 2.84 µg/mL) | 0.1
